NPY1 pot ag: NPY-Y1 receptor potentiators or agonists, primary screen, cell-based. Neuropeptide Y receptor type 1 (Homo sapiens), P25929. NPY-Y1 expressing cells, potentiator/agonist activation. activation, % at 3.6 µM. 0.37% of 220,000 active; in the data active = activation above about 33%, passing the limit was not always enough;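 also: cells stimulated with NPY at EC10 then isoproterenol at EC100; 0% = low agonist plus stimulus and 100% = saturating agonist plus stimulus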
PGE2 EP2 inh: human EP2 receptor antagonists, primary screen, TR-FRET cAMP, C6 glioma cells. Prostaglandin E2 receptor EP2 subtype (Homo sapiens), P43116. C6 glioma cells expressing human EP2; cells stimulated with saturating PGE2. inhibition, % at 25 µM. 0.52% of 260,000 active;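 active = percent inhibition above 40 after rounding to a whole number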;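 also: rat C6 glioma host cells with rolipram phosphodiesterase inhibitor present; the protocol text gives 20 µM as final concentration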
NPY2 pot ag: NPY-Y2 potentiators or agonists, primary screen, cell-based | cells expressing NPY-Y2, potentiator/agonist read-out | 0.45% of 220,000 active | activation, % at 3.6 µM; in the data active = activation above about 27%;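 also: cells stimulated with NPY near EC25 plus isoproterenol at EC100; 0% = vehicle plus submaximal agonist and 100% = vehicle plus saturating agonist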
Target sequence (P49146 whole entry, looked up): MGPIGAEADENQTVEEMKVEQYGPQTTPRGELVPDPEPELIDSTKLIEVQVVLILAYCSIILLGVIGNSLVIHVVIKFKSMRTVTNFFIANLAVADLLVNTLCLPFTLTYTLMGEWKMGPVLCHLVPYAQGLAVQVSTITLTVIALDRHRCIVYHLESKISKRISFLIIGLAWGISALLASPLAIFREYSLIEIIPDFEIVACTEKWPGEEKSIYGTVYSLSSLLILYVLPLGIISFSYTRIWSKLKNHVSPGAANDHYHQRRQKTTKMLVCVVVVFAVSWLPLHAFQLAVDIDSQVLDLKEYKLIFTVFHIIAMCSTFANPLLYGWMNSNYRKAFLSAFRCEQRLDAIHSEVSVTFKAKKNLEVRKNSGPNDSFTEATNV
NPY-Y1 antag: NPY-Y1 receptor antagonists, primary screen, cell-based; Neuropeptide Y receptor type 1 (Homo sapiens), P25929; HEK293-CNG Y1 cells, membrane potential fluorescence; NPY at EC95, then isoproterenol; 1% of 200,000 active; inhibition, % at 3.6 µM;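 active = inhibition above the campaign mean inhibition of all tested compounds plus 3 SD, cut at about 20% in these data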;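 also: 0% = DMSO wells given NPY plus isoproterenol and 100% = isoproterenol alone without NPY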
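System: HEK293 cells with Y1 receptor plus CNG channel / Probe or stimulus: NPY 25 nM then isoproterenol 1 µM plus Ro 20-1724 25 µM / Compound: one concentration, 3.6 µM, in 0.4% DMSO / Schedule: compound incubation 1 h at room temperature, readout 45 min post-stimulation / Measured by: membrane potential fluorescence / Read-out: % inhibition of NPY effect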
EP2 mod: EP2 receptor modulators, cAMP readout, primary screen, cell-based, HTRF cAMP, PGE2 stimulation; 0.83% of 260,000 active; induction, % at 25 µM; Prostaglandin E2 receptor EP2 subtype (Homo sapiens), P43116; AID 940, 2007; EP2-expressing cells, cAMP HTRF FRET, PGE2 co-stimulation;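 active = compounds whose cAMP rise, as percent of the full-agonist control response, exceeds 60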;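 also: rat C6 glioma line stably carrying human EP2 under a CMV promoter; the protocol text gives 20 µM as final concentration; 100% = response of wells given 1 µM PGE2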
NPY Y2 blocker: NPY-Y2 receptor antagonists, primary screen, cell-based | AID 793, 2007 | 0.99% of 140,000 active | inhibition, % at 2.7 µM | NPY-Y2 expressing cells, antagonist mode | Neuropeptide Y receptor type 2 (Homo sapiens), P49146; in the data active = inhibition above about 17%;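 also: 0% = vehicle with agonist challenge and 100% = reference antagonist with challenge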
Active calls of the source: *; nt = no result given. Only some compounds are listed: those with a hit (about 2.8% of all), similar ones and a draw of the others.

SMILES	NPY1 pot ag	PGE2 EP2 inh	NPY2 pot ag	NPY-Y1 antag	EP2 mod	NPY Y2 blocker
CC(C)CCn1c(NCCc2ccccc2)nc2c1c(=O)n(C)c(=O)n2C	nt	10	nt	nt	42	nt
COc1ccc(-c2nc3c4ccccc4ccn3c2CN2CCCCC2)cc1OC	-14	9	-28	nt	64*	nt
C=CCN1C(=O)C2(C(C#N)=C(N)Oc3n[nH]c(CC(=O)OC)c32)c2ccccc21 (stereo not drawn)	nt	14	nt	nt	-10	nt
C[C@@H](Cn1nnc2ccccc21)NC(=O)c1n[nH]c(=O)c2ccccc12	nt	6	nt	nt	-32	nt
Cc1cccc(OCCn2c(NC(=O)c3ccco3)nc3ccccc32)c1	-107	1	-53	34*	42	37*
O=C1c2ccccc2C(O)(O)[C@@]1(O)[C@]1(O)C(=O)c2ccccc2C1(O)O	nt	73*	nt	nt	-41	nt
O=C(COc1ccc(Cl)cc1)NCCSCc1ccccc1Cl	-29	8	-29	19	-26	16
Cc1ccc2[nH]c(=O)c(CN(C(=O)c3ccco3)C3CCCCC3)cc2c1	nt	12	nt	nt	-4	nt
COc1ccccc1NC(=S)N(CCCO)Cc1cc2c(C)cc(C)cc2[nH]c1=O	nt	10	nt	nt	-14	nt
CCCC(=O)Nc1nnc(SCC(=O)Nc2ccccc2F)s1	nt	3	nt	nt	-12	nt
C=CCc1cc(C)ccc1OCCCC(C(=O)OCC)C(=O)OCC	-26	7	5	-2	61*	7
O=C(O)c1ccc(-c2ccc(/C=N/Nc3ccc([N+](=O)[O-])cc3)o2)cc1	12	46*	6	nt	-79	nt
CC1(C)CC(=O)C(C(c2cccc(O)c2O)C2C(=O)CC(C)(C)CC2=O)C(=O)C1	nt	41*	nt	nt	24	nt
CC(O)CNCCNCc1c(OCc2ccccc2)ccc2ccccc12 (stereo not drawn)	-116	13	-41	96*	-16	38*
O=C(Nc1ccc(N2CCN(C(=O)c3ccc(Cl)cc3)CC2)cc1)c1ccc([N+](=O)[O-])o1	-10	121*	8	-5	-50	nt
Nc1nc2c(ncn2[C@@H]2CC[C@@H](CO)O2)c(=O)n1C(=O)c1ccccc1	nt	57*	nt	nt	-4	nt
CCOC(=O)N1CCC(n2c(SCC(=O)NCCC3=CCCCC3)nc3ccccc3c2=O)CC1	-33	5	-39	36*	38	19*
CC(NC(=O)Cn1ncc(Cl)c(Cl)c1=O)C12CC3CC(CC(C3)C1)C2 (stereo not drawn)	82*	22	72*	-16	-48	2
Cc1ccc(-c2cc3ccccc3nc2N2CCCC2)cc1	-30	11	7	3	62*	10
COc1cccc(NC(=O)C2CCN(C(=O)c3cc(OC)cc(OC)c3)CC2)c1	nt	11	nt	nt	-5	nt
COc1ccc(OC)c(NC(=O)c2[nH]c(C)c(C(C)=O)c2C)c1	-12	19	-10	0	-18	1
CC(=O)CSc1nc(C2CC2)cc(C(F)(F)F)c1C#N	nt	19	nt	nt	86*	nt
NC(N)=Nc1ccc(-c2ccc(N=C(N)N)cc2)cc1	nt	48*	nt	nt	17	nt
COC(=O)c1ccccc1Nc1ccccc1	10	9	9	3	64*	-1
C[C@]12CC[C@H]3[C@@H](CCC4=CC(=O)CC[C@@]43C)[C@@H]1CC[C@@H]2C(=O)CO	-29	13	12	2	-1	0
SMILES	NPY1 pot ag	PGE2 EP2 inh	NPY2 pot ag	NPY-Y1 antag	EP2 mod	NPY Y2 blocker
C[N+](C)(C)CCCNC(=O)c1c(O)c2ccccc2[nH]c1=O	nt	15	nt	nt	-16	nt
COc1ccc(-n2c(C)c(C(=O)O)c3cc(OC)c4ccccc4c32)cc1	13	7	20	nt	70*	nt
CCCC(=O)Nc1ccc2nc(-c3ccc(OC)cc3)[nH]c2c1	nt	15	nt	nt	-73	nt
CC(C)(C)n1nnnc1C(c1ccc(Cl)cc1)N1CCCc2ccccc21 (stereo not drawn)	2	3	-1	1	43	8
COC(=O)c1cc(-c2ccc(OC)cc2)on1	-56	1	-18	13	27	nt
O=C(CN1CCCC(c2ncncc2-c2ccncc2)C1)NCc1cccs1 (stereo not drawn)	nt	nt	nt	nt	-47	nt
CCC(C)(C)n1nnnc1C(C(C)C)N(Cc1cccs1)Cc1cc2cc(OC)ccc2[nH]c1=O (stereo not drawn)	nt	4	nt	nt	47	nt
Cc1cccc(C)c1NC(=O)CSc1nc2ccccc2n1CC(=O)N1C(C)CCCC1C (stereo not drawn)	nt	4	nt	nt	42	nt
Cn1c(=O)c2c(nc(CN3CCN(c4cccc(Cl)c4)CC3)n2CCc2ccccc2)n(C)c1=O	-56	14	-20	18	nt	17*
Cc1ccc(C(=O)CSc2nc3c(c(=O)n(C)c(=O)n3C)n2C)cc1	nt	7	nt	nt	-21	nt
CC(COC(=O)c1ccccc1)(COC(=O)c1ccccc1)/[N+]([O-])=C/c1ccccc1	-14	1	-10	21*	24	18*
CCC(Oc1nc2ccccc2nc1-c1ccccc1NC(C)=O)C(=O)c1ccccc1 (stereo not drawn)	-24	3	-8	33*	45	20*
CCc1nnc(NC(=O)CSc2nc3cc(C)c(C)cc3cc2CC)s1	nt	20	nt	nt	69*	nt
Cc1ccc(C)c(OCC(O)CN2CCN(CCN3C(=O)c4cccc5cccc(c45)C3=O)CC2)c1 (stereo not drawn)	26	7	11	10	-71	4
COc1ccc(C2C(C(C)=O)=C(O)C(=O)N2CC#N)c(OC)c1 (stereo not drawn)	nt	10	nt	nt	-5	nt
O=C(NC(NC(=S)Nc1ccc(Cl)cc1Cl)C(Cl)(Cl)Cl)c1cccc([N+](=O)[O-])c1 (stereo not drawn)	56*	20	56*	5	-50	-1
O=C(Nc1ccc2ccccc2c1)C(c1ccccc1)C1CCCC1 (stereo not drawn)	-14	2	-4	33*	24	22*
COc1ccc(NC(=O)CSc2nnc(C)n2CCc2ccccc2)cc1	nt	6	nt	nt	6	nt
c1ccc(-c2ccccc2OCCOCCN2CCc3ccccc3C2)cc1	-11	6	-11	16	-5	nt
O=C(NC1(c2ccc3c(c2)OCO3)CCCC1)c1ccc(N2CCCCS2(=O)=O)cc1	nt	nt	nt	nt	-49	nt
O=C(N/C=N/OCc1ccc(Cl)cc1Cl)NOCc1ncc(C(F)(F)F)cc1Cl	-22	5	-8	6	61*	6
C=CCc1cc(OC)ccc1OCC(O)CN1CCN(c2ccc(OC)cc2)CC1 (stereo not drawn)	20	6	4	5	-2	4
COc1ccc(C(=O)[C@H]2CCCN(C(=O)c3cc(C4CC4)[nH]n3)C2)cc1	nt	6	nt	nt	-75	nt
CC1(C)Oc2ccc(C(=O)NC3CCCCC3)cc2N(CC(=O)NC2CCCCC2)C1=O	nt	8	nt	nt	12	nt
CC(C)N(C(=O)c1ccccc1-c1ccccc1)C(C)C	-18	18	23	19	63*	15
CC(C)(C)CC(=O)Nc1nnc(SCC(=O)Nc2ccccc2F)s1	-1	19	-16	21*	-14	nt

From PubChem BioAssay
